The results in this text go back to ChEMBL document CHEMBL2390844, “Evaluation of bioactivities of chlorokojic acid derivatives against dermatophytes couplet with cytotoxicity” (Bioorg Med Chem Lett, 2013).

A word on the MIC: it is the least concentration at which growth counts as inhibited.

The structures appear in SMILES notation. In brackets after ≈: the same amount, converted by molar mass.

The subject of data set [1] is Epidermophyton floccosum. Nature of the data set: Antidermatophytic activity against Epidermophyton floccosum isolate after 7 days by broth microdilution method. It counts as functional. To be noted: 168 h. An outline of the steps: (§1)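 Broth microdilution per CLSI in RPMI 1640 with L-glutamine, no bicarbonate, buffered to pH 7.0 with 0.165 M MOPS, filter-sterilized. Test dilution series 128-0.0625 μg mL⁻¹; sterility and growth (inoculum) controls on each plate. Wells inoculated, incubated 28°C for 7 days, read visually with an inverted mirror; MIC recorded. Triplicate.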

Data set [2] can be described thus: Antidermatophytic activity against Trichophyton mentagrophytes var. erinacei NCPF 375 after 7 days by broth microdilution method. The class given is functional. To be noted: Arthroderma benhamiae. The gist of the method:
as §1

Data set [3] has as its system Nannizzia gypsea. Nature of the data set: Antidermatophytic activity against Microsporum gypseum isolate after 7 days by broth microdilution method. Particulars: 168 h. It counts as functional. An outline of the steps:
as §1
For orientation: In broth dilution the organism is exposed to a series of concentrations in liquid medium.

In data set [4] the test system is Epidermophyton floccosum. Description: Antidermatophytic activity against Epidermophyton floccosum RSKK 3027 after 7 days by broth microdilution method. The class given is functional. To be noted: RSKK 3027, 168 h. The gist of the method:
as §1

Data set [5] is described as follows: Antidermatophytic activity against Trichophyton mentagrophytes var. erinacei isolate after 7 days by broth microdilution method. The class given is functional. Particulars: Arthroderma benhamiae. An outline of the steps:
as §1

Data set [6] in a line: Cytotoxicity against human MRC5 cells. The class given is cell-based. Particulars: read-out: MNCC. An outline of the steps:
(§2)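 Maximum non-toxic concentration (MNTC) determined in HeLa and MRC-5 cells by a previously described method, based on cellular morphological alteration.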

In data set [7] the test system is Nannizzia gypsea. Nature of the data set: Antidermatophytic activity against Microsporum gypseum NCPF 580 after 7 days by broth microdilution method. It counts as functional. Particulars: NCPF 580, 168 h. The gist of the method: as §1
Data set [8] in a line: Cytotoxicity against human HeLa cells. It counts as cell-based. To be noted: read-out: MNCC. The gist of the method: as §2

For the compound `O=c1cc(CCl)oc(CN2CCN(c3ccc(C(F)(F)F)cc3)CC2)c1O`, the MIC stood at 64 µg/mL (≈ 159 µM) in data set [1]; 32 µg/mL (≈ 79.4 µM) in data set [2]; 64 µg/mL (≈ 159 µM) in data set [3]; 32 µg/mL (≈ 79.4 µM) in data set [4]; 64 µg/mL (≈ 159 µM) in data set [5]; 32 µg/mL (≈ 79.4 µM) in data set [7]. Besides, the MNTC in data set [6] was no less than 128 µg/mL.
As to `Cc1ccc(N2CCN(Cc3oc(CCl)cc(=O)c3O)CC2)cc1`, the MIC was determined as 8 µg/mL (≈ 22.9 µM) in data set [1]; 4 µg/mL (≈ 11.5 µM) in data set [2]; 8 µg/mL (≈ 22.9 µM) in data set [3]; 4 µg/mL (≈ 11.5 µM) in data set [4]; 8 µg/mL (≈ 22.9 µM) in data set [5]; 4 µg/mL (≈ 11.5 µM) in data set [7]. Besides, the MNTC in data set [8] and in data set [6] was no less than 64 µg/mL throughout.
As to `Cc1ccccc1CN1CCN(Cc2oc(CCl)cc(=O)c2O)CC1`, the MIC in data set [1] was 32 µg/mL (≈ 88.2 µM); in data set [2], 16 µg/mL (≈ 44.1 µM); in data set [3], 32 µg/mL (≈ 88.2 µM); in data set [4] it was 16 µg/mL (≈ 44.1 µM); in data set [5], 32 µg/mL (≈ 88.2 µM); in data set [7] it was 16 µg/mL (≈ 44.1 µM). Besides, the MNTC in data set [8] and in data set [6] was no less than 512 µg/mL each time.
`Cc1ccccc1N1CCN(Cc2oc(CCl)cc(=O)c2O)CC1`: the MIC in data set [1] is 32 µg/mL (≈ 91.7 µM); in data set [2], 8 µg/mL (≈ 22.9 µM); in data set [3], 32 µg/mL (≈ 91.7 µM); in data set [4], 16 µg/mL (≈ 45.9 µM); in data set [5] it was 16 µg/mL (≈ 45.9 µM); in data set [7], 16 µg/mL (≈ 45.9 µM). Moreover, the MNTC in data set [8] and in data set [6] was no less than 128 µg/mL throughout.
Regarding `O=c1cc(CCl)oc(CN2CCN(Cc3ccc(C(F)(F)F)cc3)CC2)c1O`, the MIC in data set [1] came to 8 µg/mL (≈ 19.2 µM); in data set [2], 4 µg/mL (≈ 9.6 µM); in data set [3], 8 µg/mL (≈ 19.2 µM); in data set [4], 4 µg/mL (≈ 9.6 µM); in data set [5] it was 8 µg/mL (≈ 19.2 µM); in data set [7], 4 µg/mL (≈ 9.6 µM). For the same compound, the MNTC in data set [8] and in data set [6] was no less than 512 µg/mL throughout.
Turning to `COC1=CC(=O)C[C@@H](C)[C@]12Oc1c(Cl)c(OC)cc(OC)c1C2=O` [GRISEOFULVIN], the MIC came to 1 µg/mL (≈ 2.83 µM) in data set [1]; 0.5 µg/mL (≈ 1.42 µM) in data set [2]; 1 µg/mL (≈ 2.83 µM) in data set [3]; 0.5 µg/mL (≈ 1.42 µM) in data set [4]; 1 µg/mL (≈ 2.83 µM) in data set [5]; 0.5 µg/mL (≈ 1.42 µM) in data set [7].
`O=c1cc(CCl)oc(CN2CCN(Cc3cc(F)ccc3F)CC2)c1O`: the MIC in data set [1] came to 8 µg/mL (≈ 20.8 µM); in data set [2] it was 4 µg/mL (≈ 10.4 µM); in data set [3] it was 8 µg/mL (≈ 20.8 µM); in data set [4] it was 4 µg/mL (≈ 10.4 µM); in data set [5], 8 µg/mL (≈ 20.8 µM); in data set [7], 4 µg/mL (≈ 10.4 µM). Besides, the MNTC in data set [8] and in data set [6] was no less than 256 µg/mL throughout.
For the compound `O=c1cc(CCl)oc(CN2CCN(Cc3cccc(C(F)(F)F)c3)CC2)c1O`, the MIC came to 8 µg/mL (≈ 19.2 µM) in data set [1]; 4 µg/mL (≈ 9.6 µM) in data set [2]; 8 µg/mL (≈ 19.2 µM) in data set [3]; 4 µg/mL (≈ 9.6 µM) in data set [4]; 8 µg/mL (≈ 19.2 µM) in data set [5]; 4 µg/mL (≈ 9.6 µM) in data set [7]. For the same compound, the MNTC in data set [8] and in data set [6] was no less than 512 µg/mL in each case.
Turning to `O=c1cc(CCl)occ1O`, the MIC in data set [1] was determined as 16 µg/mL (≈ 99.7 µM); in data set [2], 4 µg/mL (≈ 24.9 µM); in data set [3], 4 µg/mL (≈ 24.9 µM); in data set [4] it was 8 µg/mL (≈ 49.8 µM); in data set [5], 8 µg/mL (≈ 49.8 µM); in data set [7] it was 2 µg/mL (≈ 12.5 µM). Besides, the MNTC in data set [8] and in data set [6] was no less than 256 µg/mL each time.
On to `CN(C/C=C/C#CC(C)(C)C)Cc1cccc2ccccc12` [TERBINAFINE], for which the MIC in data set [1] was 0.5 µg/mL (≈ 1.72 µM); in data set [2] it was 0.125 µg/mL (≈ 0.429 µM); in data set [3], 0.5 µg/mL (≈ 1.72 µM); in data set [4] it was 0.25 µg/mL (≈ 0.858 µM); in data set [5] it was 0.25 µg/mL (≈ 0.858 µM); in data set [7] it was 0.25 µg/mL (≈ 0.858 µM).
Turning to `O=c1cc(CCl)oc(CN2CC=C(c3ccc(F)cc3)CC2)c1O`, the MIC in data set [1], in data set [2], in data set [3], in data set [4], in data set [5] and in data set [7] was 16 µg/mL (≈ 45.7 µM) each time. The MNTC in data set [8] and in data set [6] was no less than 256 µg/mL each time.
With `O=c1cc(CCl)oc(CN2CCN(Cc3c(Cl)cccc3Cl)CC2)c1O`, the MIC turned out to be 8 µg/mL (≈ 19.2 µM) in data set [1]; 4 µg/mL (≈ 9.58 µM) in data set [2]; 8 µg/mL (≈ 19.2 µM) in data set [3]; 4 µg/mL (≈ 9.58 µM) in data set [4]; 8 µg/mL (≈ 19.2 µM) in data set [5]; 4 µg/mL (≈ 9.58 µM) in data set [7]. In addition, the MNTC in data set [8] was no less than 256 µg/mL; in data set [6] it was no less than 512 µg/mL.
With `Cc1cccc(N2CCN(Cc3oc(CCl)cc(=O)c3O)CC2)c1C`, the MIC in data set [1] is 16 µg/mL (≈ 44.1 µM); in data set [2], 4 µg/mL (≈ 11 µM); in data set [3], 16 µg/mL (≈ 44.1 µM); in data set [4] it was 8 µg/mL (≈ 22 µM); in data set [5], 8 µg/mL (≈ 22 µM); in data set [7] it was 8 µg/mL (≈ 22 µM). For the same compound, the MNTC in data set [8] and in data set [6] was no less than 256 µg/mL in each case.
